Measurements taken from ChEMBL document CHEMBL3120069, “Chemical genetics-based discovery of indole derivatives as HCV NS5B polymerase inhibitors” (Eur J Med Chem, 2014).

Test system: not listed separately
Assay: Cytotoxicity against human Huh7.5 cells assessed as cell viability at 10 uM after 72 hrs by MTT assay relative to control
Type: cell-based, Huh-7
Conditions: read-out: Activity
How it was run: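 Rluc-J6/JFH1 RNA-transfected Huh7.5 cells screened at a single 10 µM for 72 h alongside DMSO, with clemizole as positive control. Renilla luciferase gave replication level and parallel MTT gave viability, each as percent of DMSO; ratio of viability to replication reported.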

Row | Compound | viability at 72 h, 10 µM
1 | CC(C)(C)c1ccc(NC(=O)/C=C/c2c[nH]c3ccccc23)cc1 | 60.1%
2 | CCN(CC)C(=O)/C=C/c1c[nH]c2ccccc12 | 93.8%
3 | CC(C)NC(=O)/C=C/c1c[nH]c2ccccc12 | 106%
4 | O=C(/C=C/c1c[nH]c2ccccc12)N1CCN(Cc2ccc(C(F)(F)F)cc2)CC1 | 81.7%
5 | COc1ccc(CNC(=O)/C=C/c2c[nH]c3ccccc23)cc1OC | 92.2%
6 | Clc1ccc(Cn2c(CN3CCCC3)nc3ccccc32)cc1 [CLEMIZOLE] | 102%

Test system: Hepatitis C virus
Assay: Antiviral activity against Hepatitis C virus JFH-1 J6 genotype 2a infected in human Huh7.5 cells assessed as viral RNA replication at 10 uM after 72 hrs by luciferase reporter gene assay relative to control
Conditions: subtype 2a JFH1 J6, Huh-7, 72 h

Row | Compound | Activity at 10 µM
7 | CC(C)(C)c1ccc(NC(=O)/C=C/c2c[nH]c3ccccc23)cc1 | 2.1%
8 | CCN(CC)C(=O)/C=C/c1c[nH]c2ccccc12 | 72%
9 | CC(C)NC(=O)/C=C/c1c[nH]c2ccccc12 | 69%
10 | O=C(/C=C/c1c[nH]c2ccccc12)N1CCN(Cc2ccc(C(F)(F)F)cc2)CC1 | 32.4%
11 | COc1ccc(CNC(=O)/C=C/c2c[nH]c3ccccc23)cc1OC | 35.1%
12 | Clc1ccc(Cn2c(CN3CCCC3)nc3ccccc32)cc1 [CLEMIZOLE] | 23.4%

Test system: not listed separately
Assay: Ratio of cytotoxicity against human Huh7.5 cells assessed as cell viability to antiviral activity against Hepatitis C virus JFH-1 J6 genotype 2a infected in human Huh7.5 cells assessed as inhibition of viral RNA replication
Type: toxicity, cell-based, Huh-7
Conditions: not given

Row | Compound | selectivity ratio
13 | CC(C)(C)c1ccc(NC(=O)/C=C/c2c[nH]c3ccccc23)cc1 | 28.6
14 | CCN(CC)C(=O)/C=C/c1c[nH]c2ccccc12 | 1.3
15 | CC(C)NC(=O)/C=C/c1c[nH]c2ccccc12 | 1.5
16 | O=C(/C=C/c1c[nH]c2ccccc12)N1CCN(Cc2ccc(C(F)(F)F)cc2)CC1 | 2.5
17 | COc1ccc(CNC(=O)/C=C/c2c[nH]c3ccccc23)cc1OC | 2.6
18 | Clc1ccc(Cn2c(CN3CCCC3)nc3ccccc32)cc1 [CLEMIZOLE] | 4.3

Test system: not listed separately
Assay: Cytotoxicity against human Huh7.5 cells assessed as cell viability after 72 hrs by MTT assay
Type: cell-based, Huh-7
Conditions: not given

Row | Compound | CC50 at 72 h
19 | C/C(=C\c1c[nH]c2ccc(C#N)cc12)C(=O)Nc1ccc(C)cc1 | > 100 µM
20 | C/C(=C\c1c[nH]c2ccccc12)C(=O)NCCCn1ccnc1 | > 100 µM
21 | COc1ccc2[nH]cc(/C=C(\C)C(=O)Nc3ccc(C(C)(C)C)cc3)c2c1 | 16.4 µM
22 | C/C(=C\c1c[nH]c2ccc([N+](=O)[O-])cc12)C(=O)Nc1ccc(C(C)(C)C)cc1 | 23.1 µM
23 | COc1ccc2c(/C=C(\C)C(=O)Nc3ccc(C(C)(C)C)cc3)c[nH]c2c1 | 30.7 µM
24 | CC(C)(C)c1ccc(NC(=O)/C=C/c2c[nH]c3ccccc23)cc1 | 10.1 µM
25 | C/C(=C\c1c[nH]c2cc(C)ccc12)C(=O)Nc1ccc(C(C)(C)C)cc1 | 25.6 µM
26 | CCN(CC)C(=O)/C=C/c1c[nH]c2ccccc12 | 98.7 µM
27 | CC(C)NC(=O)/C=C/c1c[nH]c2ccccc12 | > 100 µM
28 | C/C(=C\c1c[nH]c2ccccc12)C(=O)Nc1ccc(C(F)(F)F)cc1 | 94.9 µM
29 | COc1cccc2[nH]cc(/C=C(\C)C(=O)Nc3ccc(C(C)(C)C)cc3)c12 | 34.1 µM
30 | CCOC(=O)/C(C)=C/c1c[nH]c2ccccc12 | 25.3 µM
31 | C/C(=C\c1c[nH]c2ccc(C)cc12)C(=O)Nc1ccc(C(C)(C)C)cc1 | 28.1 µM
32 | C/C(=C\c1c[nH]c2ccccc12)C(=O)NCCN(C)C | > 100 µM
33 | CNC(=O)/C(C)=C/c1c[nH]c2ccccc12 | > 10 µM
34 | C/C(=C\c1c[nH]c2ccccc12)C(N)=O | > 10 µM
35 | CC(C)(C)c1ccc(NC(=O)CCc2c[nH]c3ccccc23)cc1 | 13.6 µM
36 | C/C(=C\c1c[nH]c2ccccc12)C(=O)NCc1ccco1 | 39.1 µM
37 | C/C(=C\c1c[nH]c2cc(C(C)C)ccc12)C(=O)Nc1ccc(C(C)(C)C)cc1 | 24.8 µM
38 | C/C(=C\c1c[nH]c2cc(Br)ccc12)C(=O)Nc1ccc(C(C)(C)C)cc1 | 68.8 µM
39 | C/C(=C\c1c[nH]c2ccc(C#N)cc12)C(=O)Nc1ccc(C(C)C)cc1 | 137 µM
40 | O=C(/C=C/c1c[nH]c2ccccc12)N1CCN(Cc2ccc(C(F)(F)F)cc2)CC1 | 27.9 µM
41 | C/C(=C\c1c[nH]c2ccccc12)C(=O)O | > 100 µM
42 | COc1ccc(CNC(=O)/C=C/c2c[nH]c3ccccc23)cc1OC | 89.5 µM
43 | Clc1ccc(Cn2c(CN3CCCC3)nc3ccccc32)cc1 [CLEMIZOLE] | 39.4 µM
44 | C/C(=C\c1c[nH]c2ccccc12)C(=O)Nc1ccc(C(C)(C)C)cc1 | 17.3 µM

Test system: not listed separately
Assay: Selectivity index, ratio of CC50 for human Huh7.5 cells to EC50 for Hepatitis C virus JFH-1 J6 genotype 2a infected in human Huh7.5 cells
Type: toxicity, cell-based, Huh-7
Conditions: read-out: Ratio CC50/EC50

Row | Compound | selectivity ratio
45 | C/C(=C\c1c[nH]c2ccccc12)C(=O)NCCCn1ccnc1 | > 3
46 | COc1ccc2[nH]cc(/C=C(\C)C(=O)Nc3ccc(C(C)(C)C)cc3)c2c1 | 5.5
47 | C/C(=C\c1c[nH]c2ccc([N+](=O)[O-])cc12)C(=O)Nc1ccc(C(C)(C)C)cc1 | 3.7
48 | COc1ccc2c(/C=C(\C)C(=O)Nc3ccc(C(C)(C)C)cc3)c[nH]c2c1 | 3.5
49 | CC(C)(C)c1ccc(NC(=O)/C=C/c2c[nH]c3ccccc23)cc1 | 5.2
50 | C/C(=C\c1c[nH]c2cc(C)ccc12)C(=O)Nc1ccc(C(C)(C)C)cc1 | 5.7
51 | CCN(CC)C(=O)/C=C/c1c[nH]c2ccccc12 | 1.6
52 | CC(C)NC(=O)/C=C/c1c[nH]c2ccccc12 | > 1.1
53 | C/C(=C\c1c[nH]c2ccccc12)C(=O)Nc1ccc(C(F)(F)F)cc1 | 2.2
54 | COc1cccc2[nH]cc(/C=C(\C)C(=O)Nc3ccc(C(C)(C)C)cc3)c12 | 1.9
55 | CCOC(=O)/C(C)=C/c1c[nH]c2ccccc12 | 1.1
56 | C/C(=C\c1c[nH]c2ccc(C)cc12)C(=O)Nc1ccc(C(C)(C)C)cc1 | 4.2
57 | C/C(=C\c1c[nH]c2ccccc12)C(=O)NCCN(C)C | > 1.6
58 | CC(C)(C)c1ccc(NC(=O)CCc2c[nH]c3ccccc23)cc1 | 2.3
59 | C/C(=C\c1c[nH]c2ccccc12)C(=O)NCc1ccco1 | 3.5
60 | C/C(=C\c1c[nH]c2cc(C(C)C)ccc12)C(=O)Nc1ccc(C(C)(C)C)cc1 | 17
61 | C/C(=C\c1c[nH]c2cc(Br)ccc12)C(=O)Nc1ccc(C(C)(C)C)cc1 | 5.3
62 | C/C(=C\c1c[nH]c2ccc(C#N)cc12)C(=O)Nc1ccc(C(C)C)cc1 | 3.6
63 | O=C(/C=C/c1c[nH]c2ccccc12)N1CCN(Cc2ccc(C(F)(F)F)cc2)CC1 | 1.8
64 | COc1ccc(CNC(=O)/C=C/c2c[nH]c3ccccc23)cc1OC | 6.9
65 | Clc1ccc(Cn2c(CN3CCCC3)nc3ccccc32)cc1 [CLEMIZOLE] | 4.9
66 | C/C(=C\c1c[nH]c2ccccc12)C(=O)Nc1ccc(C(C)(C)C)cc1 | 7.9

Test system: Hepatitis C virus
Assay: Antiviral activity against Hepatitis C virus JFH-1 J6 genotype 2a infected in human Huh7.5 cells assessed as inhibition of viral RNA replication after 72 hrs by luciferase reporter gene assay
Type: functional, organism-based, Hepacivirus hominis
Conditions: subtype 2a JFH1 J6, Huh-7, 72 h

Row | EC50 | Compound
67 | > 100 µM | C/C(=C\c1c[nH]c2ccc(C#N)cc12)C(=O)Nc1ccc(C)cc1
68 | 33.7 µM | C/C(=C\c1c[nH]c2ccccc12)C(=O)NCCCn1ccnc1
69 | 3 µM | COc1ccc2[nH]cc(/C=C(\C)C(=O)Nc3ccc(C(C)(C)C)cc3)c2c1
70 | 6.2 µM | C/C(=C\c1c[nH]c2ccc([N+](=O)[O-])cc12)C(=O)Nc1ccc(C(C)(C)C)cc1
71 | 8.8 µM | COc1ccc2c(/C=C(\C)C(=O)Nc3ccc(C(C)(C)C)cc3)c[nH]c2c1
72 | 1.9 µM | CC(C)(C)c1ccc(NC(=O)/C=C/c2c[nH]c3ccccc23)cc1
73 | 4.5 µM | C/C(=C\c1c[nH]c2cc(C)ccc12)C(=O)Nc1ccc(C(C)(C)C)cc1
74 | 62.7 µM | CCN(CC)C(=O)/C=C/c1c[nH]c2ccccc12
75 | 93.8 µM | CC(C)NC(=O)/C=C/c1c[nH]c2ccccc12
76 | 43.6 µM | C/C(=C\c1c[nH]c2ccccc12)C(=O)Nc1ccc(C(F)(F)F)cc1
77 | 17.6 µM | COc1cccc2[nH]cc(/C=C(\C)C(=O)Nc3ccc(C(C)(C)C)cc3)c12
78 | 22.2 µM | CCOC(=O)/C(C)=C/c1c[nH]c2ccccc12
79 | 6.7 µM | C/C(=C\c1c[nH]c2ccc(C)cc12)C(=O)Nc1ccc(C(C)(C)C)cc1
80 | 64.2 µM | C/C(=C\c1c[nH]c2ccccc12)C(=O)NCCN(C)C
81 | > 10 µM | CNC(=O)/C(C)=C/c1c[nH]c2ccccc12
82 | > 10 µM | C/C(=C\c1c[nH]c2ccccc12)C(N)=O
83 | 6.1 µM | CC(C)(C)c1ccc(NC(=O)CCc2c[nH]c3ccccc23)cc1
84 | 11.3 µM | C/C(=C\c1c[nH]c2ccccc12)C(=O)NCc1ccco1
85 | 1.5 µM | C/C(=C\c1c[nH]c2cc(C(C)C)ccc12)C(=O)Nc1ccc(C(C)(C)C)cc1
86 | 13 µM | C/C(=C\c1c[nH]c2cc(Br)ccc12)C(=O)Nc1ccc(C(C)(C)C)cc1
87 | 37.7 µM | C/C(=C\c1c[nH]c2ccc(C#N)cc12)C(=O)Nc1ccc(C(C)C)cc1
88 | 15.6 µM | O=C(/C=C/c1c[nH]c2ccccc12)N1CCN(Cc2ccc(C(F)(F)F)cc2)CC1
89 | > 10 µM | C/C(=C\c1c[nH]c2ccccc12)C(=O)O
90 | 12.9 µM | COc1ccc(CNC(=O)/C=C/c2c[nH]c3ccccc23)cc1OC
91 | 8 µM | Clc1ccc(Cn2c(CN3CCCC3)nc3ccccc32)cc1 [CLEMIZOLE]
92 | 2.2 µM | C/C(=C\c1c[nH]c2ccccc12)C(=O)Nc1ccc(C(C)(C)C)cc1
